The values that follow come from publication PMC8173612 (ACS Omega, 2021).

The structures appear in SMILES notation. ≈ marks a conversion by molar mass, not a printed value. Read-outs that look alike come from different tables or passages of the source.

As usually defined, the solubility is the dissolved amount per volume that the medium holds.

Series [1] is described as follows: Solubility screening of selected solvents. The format is physicochemical. Put shortly:
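Solvent screen in 2-propanol, tetrahydrofuran, cyclohexane and toluene. Solubility of each test compound was determined in each neat solvent at room temperature and at 0 °C. Values are reported in mg/mL.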

The conditions of series [2]: in deionized water, cyclohexane, petroleum ether, and hexane; cited from earlier work.
[3] abbreviates: solvent cyclohexane, RT (25-30 °C).
The mark [4] stands for this setting: tetrahydrofuran, 0 °C, organic solvent or mixture, thermodynamic from solid.
[5] abbreviates: tetrahydrofuran, organic solvent or mixture, thermodynamic from solid.
Where [6] appears, read: toluene, 0 °C, organic solvent or mixture, thermodynamic from solid.
[7] abbreviates: toluene, organic solvent or mixture, thermodynamic from solid.
The mark [8] stands for this setting: solvent 2-propanol, RT (25-30 °C).

On to `O=P(c1ccccc1)(c1ccccc1)c1ccccc1` [TPPO, Triphenylphosphine oxide], for which the solubility in series [1] (2-propanol, 0 °C, organic solvent or mixture, thermodynamic from solid) is 25.4 mg/mL (≈ 91.3 mM); in series [1] (2-propanol, organic solvent or mixture, thermodynamic from solid), 46.5 mg/mL (≈ 167 mM); in series [1] (solvent cyclohexane, 0 °C) it was “insoluble”; in series [1] (setting [3]) it was “insoluble”; in series [1] (setting [4]), 105 mg/mL (≈ 377 mM); in series [1] (setting [5]), 170 mg/mL (≈ 610 mM). Besides, the solubility was 42.9 mg/mL (≈ 154 mM) in series [1] (setting [6]), 44.3 mg/mL (≈ 159 mM) in series [1] (setting [7]) and “almost insoluble” in series [2].
For the molecule `CC(C)OC(=O)NNC(=O)OC(C)C.O=P(c1ccccc1)(c1ccccc1)c1ccccc1` [TPPO-H2DIAD, triphenylphosphine oxide-1,2-isopropylhydrazine dicarboxylate], the solubility was 13.3 mg/mL in series [1] (solvent 2-propanol, 0 °C); 60.4 mg/mL in series [1] (setting [8]); “insoluble” in series [1] (solvent cyclohexane, 0 °C); “insoluble” in series [1] (setting [3]); 61.0 mg/mL in series [1] (solvent tetrahydrofuran, 0 °C); 157.5 mg/mL in series [1] (solvent tetrahydrofuran, RT (25-30 °C)). In series [1] (solvent toluene, RT (25-30 °C)), this molecule yielded a solubility of 23.2 mg/mL.
With `CC(C)(C)OC(=O)N1C[C@@H](F)C[C@H]1CON1C(=O)c2ccccc2C1=O` [compound-6, tert-Butyl (2S,4S)-2-{[(1,3-Dioxo-1,3-dihydro-2H-isoindol-2-yl)oxy]methyl}-4-fluoro-pyrrolidine-1-carboxylate], the solubility entry in series [1] (solvent 2-propanol, 0 °C) is “insoluble”; in series [1] (setting [8]) it was “insoluble”; in series [1] (solvent cyclohexane, 0 °C), “insoluble”; in series [1] (setting [3]) it was “insoluble”; in series [1] (setting [4]), 101 mg/mL (≈ 277 mM); in series [1] (setting [5]) it was 124 mg/mL (≈ 342 mM). For the same molecule, the solubility came to 42.1 mg/mL (≈ 116 mM) in series [1] (setting [6]) and 46.7 mg/mL (≈ 128 mM) in series [1] (setting [7]).
